We go through 11 compounds from ChEMBL document CHEMBL4373680, “Small antibacterial molecules highly active against drug-resistant Staphylococcus aureus” (Medchemcomm, 2019).

Usually MIC stands for the lowest concentration found to suppress growth. Low readings indicate greater potency, high ones weaker potency. For orientation: HC50 means the concentration giving 50% haemolysis. For orientation: inhibition means how much of the control response was suppressed.

Values after ≈ are worked out from the molar mass of the structure shown. Active and inactive are the calls of the source. The calls are words filed in the database; no cut-off is given here. A value given as a limit tells only on which side of the number the result lay.

In data set [1] the test system is Staphylococcus aureus. Kind of data set: Antibacterial activity against methicillin-resistant Staphylococcus aureus ATCC 33591 after 24 hrs by tecan plate reader analysis. The class given is functional. Particulars: ATCC 33591, 24 h. The method in brief:
(§1)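 Colony grown 24 h on NB agar at 37 °C, then 6 h in nutrient broth to mid-log (10⁸ CFU/mL by drop plating), diluted to 10⁵ CFU/mL in Mueller Hinton broth; added 9:1 to two-fold serial compound dilutions in MHB. Incubated 24 h, 37 °C; OD600 read. Triplicate per concentration, experiment run twice; MIC taken from the range of triplicate OD values.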

The subject of another data set is Escherichia coli. Kind of data set: Antibacterial activity against Escherichia coli MTCC 443 after 24 hrs by tecan plate reader analysis. The data set is classed as functional. The method in brief:
(§2)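 Broth microdilution MIC. Glycerol stocks grown on MacConkey agar 24 h at 37 °C, then a single colony in nutrient broth 6 h to mid-log (~10⁸ CFU/mL). Cells diluted to 10⁵ CFU/mL in Mueller Hinton broth and added to two-fold compound dilutions. Incubated 24 h at 37 °C, OD600 read. Triplicate wells, experiment run twice.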

The next data set relates to Acinetobacter baumannii. Kind of data set: Antibacterial activity against Acinetobacter baumannii MTCC 1425 after 24 hrs by tecan plate reader analysis. The data set is classed as functional. The method in brief:
as §2

The test system of another data set is Klebsiella pneumoniae. Briefly: Antibacterial activity against Klebsiella pneumoniae ATCC 700603 after 24 hrs by tecan plate reader analysis. The class given is functional. The method in brief: as §2
For the next data set, the system named is Pseudomonas aeruginosa. Briefly: Antibacterial activity against Pseudomonas aeruginosa MTCC 424 after 24 hrs by tecan plate reader analysis. The data set is classed as functional. The method in brief:
as §2

Data set [2] in a line: Hemolytic activity in human erythrocytes after 1 hr. The data set is classed as ADME, cell-based, Erythrocyte. The method in brief: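 Heparinized donor blood. Erythrocytes washed three times in PBS and resuspended to 5 vol%, then mixed 3:1 with compound serially diluted in water. Incubated 1 h at 37 °C and centrifuged. Supernatant A540 read; % hemolysis relative to water and 0.1 vol% Triton-X controls.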

The subject of data set [3] is Staphylococcus aureus. Briefly: Antibiofilm activity against Staphylococcus aureus R3545 assessed as reduction in biofilm biomass at 32 ug/ml incubated for 24 hrs followed by plating on agar plate for 24 hrs by crystal violet staining assay relative to control. The data set is classed as functional. As to conditions: R3545, 24 h. The method in brief:
(§3)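 Biofilms grown 24 h static at 37 °C on coverslips (10⁵ CFU/mL in nutrient broth, 1% glucose, 1% NaCl) and treated 24 h, then PBS-washed, air-dried 10–15 min, stained with 0.1% w/v crystal violet 5–10 min, washed, dye recovered in 95% ethanol; OD 522 nm read. Run twice, mean with standard deviation.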

Data set [4] has as its system Staphylococcus aureus. Briefly: Antibiofilm activity against Staphylococcus aureus ATCC 33591 assessed as reduction in biofilm biomass at 32 ug/ml incubated for 24 hrs followed by plating on agar plate for 24 hrs by crystal violet staining assay relative to control. The class given is functional. Particulars: ATCC 33591, 24 h. The method in brief: as §3
Data set [5] deals with Staphylococcus aureus. Briefly: Antibacterial activity against vancomycin-resistant Staphylococcus aureus clinical isolate 1 after 24 hrs by tecan plate reader analysis. The class given is functional. Particulars: clinical isolate 1, 24 h. The method in brief: as §1
Data set [6] relates to Staphylococcus aureus. Briefly: Antibacterial activity against vancomycin-resistant Staphylococcus aureus clinical isolate 4 after 24 hrs by tecan plate reader analysis. As to conditions: clinical isolate 4, 24 h. The class given is functional. The method in brief: as §1
Data set [7] has as its system Staphylococcus aureus. Briefly: Bactericidal activity against metabolically inactive stationary phase methicillin-resistant Staphylococcus aureus ATCC 33591 assessed as reduction in bacterial colony formation at 32 ug/ml incubated for 6 hrs followed by plating on agar plate for 24 hrs by visual counting analysis. The data set is classed as functional, organism-based.

The subject of data set [8] is Staphylococcus aureus. Briefly: Bactericidal activity against metabolically inactive stationary phase methicillin-resistant Staphylococcus aureus R3545 assessed as reduction in bacterial colony formation at 32 ug/ml incubated for 6 hrs followed by plating on agar plate for 24 hrs by visual counting analysis. The class given is functional, organism-based.
The mark [9] stands for this setting: Klebsiella pneumoniae, 700603, 24 h.

Take `CCCCCCCCCCCCNC(=O)C[N+](C)(CCO)CCCCCCCCCC[N+](C)(CCO)CC(=O)NCCCCCCCCCCCC.[Br-].[Br-]` (stereo not given): the MIC with Staphylococcus aureus [1] was 4 µg/mL; in the data set with Escherichia coli (MTCC 443, 24 h), 32 µg/mL; in the data set with Acinetobacter baumannii (MTCC 1425, 24 h) it was 8 µg/mL; against Klebsiella pneumoniae (setting [9]) it was 64 to 128 µg/mL; against Pseudomonas aeruginosa (MTCC 424, 24 h), 64 to 128 µg/mL. For the same compound, the HC50 at 1 h in [2] amounted to 32 µg/mL.
Regarding `CCCCCCCCCCNC(=O)C[N+](C)(CCO)CCC[N+](C)(CCO)CC(=O)NCCCCCCCCCC.[Br-].[Br-]` (stereo not given), the MIC against Staphylococcus aureus [1] is 1 µg/mL; in the data set on Escherichia coli (MTCC 443, 24 h), 1 µg/mL; in the data set on Acinetobacter baumannii (MTCC 1425, 24 h), 2 µg/mL; in the data set on Klebsiella pneumoniae (setting [9]) it was 4 µg/mL; against Pseudomonas aeruginosa (MTCC 424, 24 h), 2 µg/mL. The compound also registered an HC50 at 1 h in data set [2] of 34 µg/mL.
As for COLISTIN, the minimal inhibitory concentration (MIC) with Escherichia coli was 1 µg/mL; in the data set with Acinetobacter baumannii, 0.5 µg/mL; in the data set on Klebsiella pneumoniae, 1 µg/mL; against Pseudomonas aeruginosa it was 1 µg/mL.
Regarding `CCCCCCNC(=O)C[N+](C)(CCO)CCC[N+](C)(CCO)CC(=O)NCCCCCC.O=C([O-])C(F)(F)F.O=C([O-])C(F)(F)F` (stereo not given), the minimal inhibitory concentration (MIC) is 256 µg/mL with Staphylococcus aureus [1]; greater than 256 µg/mL in the data set with Escherichia coli (MTCC 443, 24 h); greater than 256 µg/mL in the data set with Acinetobacter baumannii (MTCC 1425, 24 h); greater than 256 µg/mL in the data set on Klebsiella pneumoniae (setting [9]); greater than 256 µg/mL in the data set with Pseudomonas aeruginosa (MTCC 424, 24 h). In [2], this compound registered a concentration for 50% haemolysis (HC50) at 1 h greater than 1020 µg/mL.
For `CN[C@H](CC(C)C)C(=O)N[C@H]1C(=O)N[C@@H](CC(N)=O)C(=O)N[C@H]2C(=O)N[C@H]3C(=O)N[C@H](C(=O)N[C@H](C(=O)O)c4cc(O)cc(O)c4-c4cc3ccc4O)[C@H](O)c3ccc(c(Cl)c3)Oc3cc2cc(c3O[C@@H]2O[C@H](CO)[C@@H](O)[C@H](O)[C@H]2O[C@H]2C[C@](C)(N)[C@H](O)[C@H](C)O2)Oc2ccc(cc2Cl)[C@H]1O` [VANCOMYCIN], the inhibition at 32 µg/mL in the data set on Staphylococcus aureus [3] and in the data set on Staphylococcus aureus [4] was 10% in each case. The MIC in the data set on Staphylococcus aureus [1] was 0.5 to 1 µg/mL (≈ 0.345 to 0.69 µM); with Staphylococcus aureus [5], 512 µg/mL (≈ 353 µM); in the data set on Staphylococcus aureus [6], 512 µg/mL (≈ 353 µM). Moreover, the result with Staphylococcus aureus [7] and in the data set with Staphylococcus aureus [8] was inactive.
In the case of `CCCCCCCCCCNC(=O)C[N+](C)(CCO)CCCCCC[N+](C)(CCO)CC(=O)NCCCCCCCCCC.[Br-].[Br-]` (stereo not given), the MIC in the data set on Staphylococcus aureus [1] was 0.5 µg/mL; with Escherichia coli (MTCC 443, 24 h), 1 µg/mL; against Acinetobacter baumannii (MTCC 1425, 24 h) it was 2 µg/mL; against Klebsiella pneumoniae (setting [9]), 2 to 4 µg/mL; against Pseudomonas aeruginosa (MTCC 424, 24 h) it was 4 µg/mL. Moreover, in [2], the concentration for 50% haemolysis (HC50) at 1 h worked out at 31 µg/mL.
With `CCCCCCCCCCCCNC(=O)C[N+](C)(CCO)CCCCCCCCCCCC[N+](C)(CCO)CC(=O)NCCCCCCCCCCCC.[Br-].[Br-]` (stereo not given), the MIC in the data set on Staphylococcus aureus [1] is 2 to 4 µg/mL; against Escherichia coli (MTCC 443, 24 h) it was 32 µg/mL; in the data set on Acinetobacter baumannii (MTCC 1425, 24 h), 32 µg/mL; in the data set with Klebsiella pneumoniae (setting [9]), 128 to 256 µg/mL; against Pseudomonas aeruginosa (MTCC 424, 24 h), 64 µg/mL. Also, the HC50 at 1 h in data set [2] turned out to be 22 µg/mL.
For the compound `CCCCCCCCNC(=O)C[N+](C)(CCO)CCC[N+](C)(CCO)CC(=O)NCCCCCCCC.[Br-].[Br-]` (stereo not given), the MIC against Staphylococcus aureus [1] was 2 µg/mL; against Escherichia coli (MTCC 443, 24 h) it was 16 µg/mL; against Acinetobacter baumannii (MTCC 1425, 24 h), 32 µg/mL; in the data set on Klebsiella pneumoniae (setting [9]) it was 32 µg/mL; in the data set with Pseudomonas aeruginosa (MTCC 424, 24 h), 8 µg/mL. This compound also gave a concentration for 50% haemolysis (HC50) at 1 h in data set [2] of 178 µg/mL.
With `CCCCCCCCCCCCNC(=O)C[N+](C)(CCO)CCCCCCCC[N+](C)(CCO)CC(=O)NCCCCCCCCCCCC.[Br-].[Br-]` (stereo not given), the minimal inhibitory concentration (MIC) against Staphylococcus aureus [1] is 2 µg/mL; in the data set on Escherichia coli (MTCC 443, 24 h), 32 µg/mL; in the data set on Acinetobacter baumannii (MTCC 1425, 24 h), 4 µg/mL; against Klebsiella pneumoniae (setting [9]) it was 64 µg/mL; against Pseudomonas aeruginosa (MTCC 424, 24 h), 64 to 128 µg/mL. The same compound had an HC50 at 1 h in data set [2] of 29 µg/mL.
For `CCCCCCCCCCNC(=O)C[N+](C)(CCO)CCCCCCCCCC[N+](C)(CCO)CC(=O)NCCCCCCCCCC.[Br-].[Br-]` (stereo not given), the MIC against Staphylococcus aureus [1] turned out to be 0.5 µg/mL; against Escherichia coli (MTCC 443, 24 h) it was 2 µg/mL; in the data set with Acinetobacter baumannii (MTCC 1425, 24 h), 1 µg/mL; with Klebsiella pneumoniae (setting [9]) it was 4 µg/mL; against Pseudomonas aeruginosa (MTCC 424, 24 h) it was 8 µg/mL. The compound also displayed a 50% haemolytic concentration (HC50) at 1 h in [2] of 18 µg/mL.
Turning to `CCCCCCCCCCCCNC(=O)C[N+](C)(CCO)CCCCCC[N+](C)(CCO)CC(=O)NCCCCCCCCCCCC.[Br-].[Br-]` (stereo not given), the MIC in the data set with Staphylococcus aureus [1] is 1 to 2 µg/mL; in the data set on Escherichia coli (MTCC 443, 24 h), 8 µg/mL; against Acinetobacter baumannii (MTCC 1425, 24 h) it was 4 µg/mL; with Klebsiella pneumoniae (setting [9]) it was 128 µg/mL; with Pseudomonas aeruginosa (MTCC 424, 24 h), 128 to 256 µg/mL. In data set [2], this compound returned an HC50 at 1 h of 31 µg/mL.
